Results taken from ChEMBL document CHEMBL5370575, “Probing the Cytotoxic Signaling Induced by Eupenifeldin in Ovarian Cancer Models” (J Nat Prod, 2023).
Active and inactive are the calls of the source. The calls are words filed in the database; no cut-off is given here.

Experiments:
OVCAR-5 [1] = test: Cytostatic activity against human OVCAR-5 cells assessed as […] in colony formation at 10 nM incubated for 8 hrs measured after 2 weeks by crystal violet staining based analysis; assay type: functional, cell-based; conditions: time 344.0 hrs
Procedure, shortened: (§1)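 Seeded at 200 cells per dish, attached overnight, exposed 8 h to 10 nM (DMSO vehicle 0.1%), then grown 15 days in untreated growth medium. Colonies fixed with 4% paraformaldehyde, stained with 0.05% crystal violet, counted and normalised to vehicle. Mean ± SEM, three biological replicates, one-way ANOVA with Dunnett's test.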

OVCAR-8 [2] = test: Cytotoxicity against human OVCAR-8 cells assessed as inhibition of cell growth for 72 hrs by CellTiter-Blue cell viability assay; assay type: functional, cell-based
Procedure, shortened: (§2)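 5000 cells seeded in triplicate, attached overnight, then exposed for 72 h to serial concentrations in DMSO vehicle (0.05%). Viability was read by fluorometric CellTiter-Blue. IC50 in nM comes from dose–response curves relative to DMSO control. Media: OVCAR3 in RPMI1640, OVCAR5/OVCAR8 in DMEM, hFT33 in DMEM-Ham's F12 50/50, all with 10% FBS. Data are mean ± SEM, three biological replicates.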

[3] = Cytotoxicity against human FT33 cells assessed as inhibition of cell growth for 72 hrs by CellTiter-Blue cell viability assay; assay type: toxicity, cell-based; procedure, shortened: as §2
OVCAR-3 [4] = test: Cytostatic activity against human OVCAR-3 cells assessed as […] in colony formation at 10 nM incubated for 8 hrs measured after 2 weeks by crystal violet staining based analysis; assay type: functional, cell-based; conditions: time 344.0 hrs; procedure, shortened: as §1
OVCAR-8 [5] = test: Cytostatic activity against human OVCAR-8 cells assessed as […] in colony formation at 10 nM incubated for 8 hrs measured after 2 weeks by crystal violet staining based analysis; assay type: functional, cell-based; conditions: time 344.0 hrs; procedure, shortened: as §1
OVCAR-5 [6] = test: Cytotoxicity against human OVCAR-5 cells assessed as inhibition of cell growth for 72 hrs by CellTiter-Blue cell viability assay; assay type: functional, cell-based; conditions: OVCAR-5, 72 h; procedure, shortened: as §2
OVCAR-3 [7] = test: Cytotoxicity against human OVCAR-3 cells assessed as inhibition of cell growth for 72 hrs by CellTiter-Blue cell viability assay; assay type: functional, cell-based; conditions: OVCAR-3, 72 h; procedure, shortened: as §2

| Structure (SMILES) | Activity (OVCAR-5 [1]) | IC50 (OVCAR-8 [2]; OVCAR-8, 72 h) | IC50 at 72 h [3] | Activity (OVCAR-3 [4]) | Activity (OVCAR-8 [5]) | IC50 (OVCAR-5 [6]) | IC50 (OVCAR-3 [7]) | Activity (OVCAR-8 [2]) |
| --- | --- | --- | --- | --- | --- | --- | --- | --- |
| CC(=O)O[C@H]1C(=O)[C@@]2(C)[C@H]([C@H](OC(=O)c3ccccc3)[C@]3(O)C[C@H](OC(=O)[C@H](O)[C@@H](NC(=O)c4ccccc4)c4ccccc4)C(C)=C1C3(C)C)[C@]1(OC(C)=O)CO[C@@H]1C[C@@H]2O [PACLITAXEL] | Active | 6.5 nM | 11 nM | Active | Active | 3.6 nM | 2.6 nM |  |
| CO/C1=C\C(C)=C\[C@@H](C)[C@@H](O)[C@@H](C)C/C(C)=C/C=C/[C@H](OC)[C@@H]([C@@H](C)[C@@H](O)[C@H](C)[C@@]2(O)C[C@@H](O)[C@H](C)[C@@H](C(C)C)O2)OC1=O |  |  |  |  |  |  |  | Active |
